What was measured:
Format in all cases: functional
HL-60(TB) = assay: Growth inhibition of human HL-60(TB) cells at 1 uM after 96 hrs by MTT assay; set-up: scale not given: the % may be the effect or the level left
OVCAR-5 [1] = assay: Growth inhibition of human OVCAR5 cells at 1 nM after 96 hrs by MTT assay; set-up: scale not given: the % may be the effect or the level left
SF-268 [2] = assay: Growth inhibition of human SF268 cells at 1 nM after 96 hrs by MTT assay; set-up: scale not given: the % may be the effect or the level left
HOP-62 = assay: Growth inhibition of human HOP62 cells at 10 nM after 96 hrs by MTT assay; set-up: scale not given: the % may be the effect or the level left
SK-MEL-5 = assay: Growth inhibition of human SK-MEL-5 cells at 100 nM after 96 hrs by MTT assay; set-up: scale not given: the % may be the effect or the level left
MDA-MB-231 = assay: Growth inhibition of human MDA-MB-231 cells after 96 hrs by MTT assay; settings: MDA-MB-231, 96 h
Procedure, shortened: (§1)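 Run in the NCI 60 human tumour cell line panel as a five-dose assay. GI50 and LC50 were reported for each cell line.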

UACC-62 [3] = assay: Growth inhibition of human UACC62 cells at 100 nM after 96 hrs by MTT assay; set-up: scale not given: the % may be the effect or the level left
EKVX = assay: Growth inhibition of human EKVX cells at 10 uM after 96 hrs by MTT assay; set-up: scale not given: the % may be the effect or the level left
KM12 = assay: Growth inhibition of human KM12 cells at 1 nM after 96 hrs by MTT assay; set-up: scale not given: the % may be the effect or the level left
OVCAR-5 [4] = assay: Growth inhibition of human OVCAR5 cells at 1 uM after 96 hrs by MTT assay; set-up: scale not given: the % may be the effect or the level left
UACC-62 [5] = assay: Growth inhibition of human UACC62 cells at 1 nM after 96 hrs by MTT assay; set-up: scale not given: the % may be the effect or the level left
UO-31 = assay: Growth inhibition of human UO31 cells at 1 uM after 96 hrs by MTT assay; set-up: scale not given: the % may be the effect or the level left
SF-539 [6] = assay: Growth inhibition of human SF539 cells at 1 nM after 96 hrs by MTT assay; set-up: scale not given: the % may be the effect or the level left
SK-MEL-2 = assay: Growth inhibition of human SK-MEL-2 cells at 100 nM after 96 hrs by MTT assay; set-up: scale not given: the % may be the effect or the level left
K562 [7] = assay: Growth inhibition of human K562 cells at 1 nM after 96 hrs by MTT assay; set-up: scale not given: the % may be the effect or the level left
NCI-H23 = assay: Growth inhibition of human NCI-H23 cells at 1 uM after 96 hrs by MTT assay; set-up: scale not given: the % may be the effect or the level left
DU-145 = assay: Growth inhibition of human DU145 cells at 10 nM after 96 hrs by MTT assay; set-up: scale not given: the % may be the effect or the level left
SF-539 [8] = assay: Growth inhibition of human SF539 cells after 96 hrs by MTT assay; settings: SF-539, 96 h
Procedure, shortened: (§2)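 Tested in the NCI 60-cell-line panel in five-dose format; GI50 and LC50 values reported for each cell line.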

PC-3 = assay: Growth inhibition of human PC3 cells at 1 uM after 96 hrs by MTT assay; set-up: scale not given: the % may be the effect or the level left
MOLT-4 = assay: Growth inhibition of human MOLT4 cells at 1 uM after 96 hrs by MTT assay; set-up: scale not given: the % may be the effect or the level left
[9] = Growth inhibition of human Hs 578T cells at 100 nM after 96 hrs by MTT assay; set-up: scale not given: the % may be the effect or the level left
MDA-MB-468 = assay: Growth inhibition of human MDA-MB-468 cells after 96 hrs by MTT assay; settings: MDA-MB-468, 96 h; procedure, shortened: as §1
SF-539 [10] = assay: Growth inhibition of human SF539 cells at 10 nM after 96 hrs by MTT assay; set-up: scale not given: the % may be the effect or the level left
K562 [11] = assay: Growth inhibition of human K562 cells at 100 nM after 96 hrs by MTT assay; set-up: scale not given: the % may be the effect or the level left
SF-268 [12] = assay: Growth inhibition of human SF268 cells after 96 hrs by MTT assay; settings: SF-268, 96 h; procedure, shortened: as §2
HOP-92 [13] = assay: Growth inhibition of human HOP92 cells at 10 uM after 96 hrs by MTT assay; set-up: scale not given: the % may be the effect or the level left
HCT-15 = assay: Growth inhibition of human HCT15 cells at 100 nM after 96 hrs by MTT assay; set-up: scale not given: the % may be the effect or the level left
SNB-75 [14] = assay: Growth inhibition of human SNB75 cells after 96 hrs by MTT assay; settings: SNB-75, 96 h; procedure, shortened: as §2
MCF7 = assay: Growth inhibition of human MCF7 cells at 100 nM after 96 hrs by MTT assay; set-up: scale not given: the % may be the effect or the level left
NCI/ADR-RES [15] = assay: Growth inhibition of human NCI/ADR-RES cells at 10 nM after 96 hrs by MTT assay; set-up: scale not given: the % may be the effect or the level left
HT-29 = assay: Growth inhibition of human HT-29 cells at 1 uM after 96 hrs by MTT assay; set-up: scale not given: the % may be the effect or the level left
SF-295 = assay: Growth inhibition of human SF295 cells at 10 nM after 96 hrs by MTT assay; set-up: scale not given: the % may be the effect or the level left
SNB-75 [16] = assay: Growth inhibition of human SNB75 cells at 10 uM after 96 hrs by MTT assay; set-up: scale not given: the % may be the effect or the level left
[17] = Growth inhibition of human RPMI8266 cells at 100 nM after 96 hrs by MTT assay; set-up: scale not given: the % may be the effect or the level left
SK-MEL-28 = assay: Growth inhibition of human SK-MEL-28 cells at 1 uM after 96 hrs by MTT assay; set-up: scale not given: the % may be the effect or the level left
U-251 = assay: Growth inhibition of human U251 cells after 96 hrs by MTT assay; settings: U-251, 96 h; procedure, shortened: as §2
HOP-92 [18] = assay: Growth inhibition of human HOP92 cells at 1 nM after 96 hrs by MTT assay; set-up: scale not given: the % may be the effect or the level left
SNB-75 [19] = assay: Growth inhibition of human SNB75 cells at 10 nM after 96 hrs by MTT assay; set-up: scale not given: the % may be the effect or the level left
NCI/ADR-RES [20] = assay: Growth inhibition of human NCI/ADR-RES cells after 96 hrs by MTT assay; procedure, shortened: as §1
[21] = read-out: LC50 (the source's name)
[22] = read-out: Log10GI50 (converted)
[23] = read-out: Log10LC50 (converted)

C=C(C)[C@H]1CC=C(C)C2=CO[C@@H](c3ccccc3F)[C@@H]21
Activity (HL-60(TB)): -40% | Activity (OVCAR-5 [1]): 97% | Activity (SF-268 [2]): 91% | Activity (HOP-62): 97% | Activity (SK-MEL-5): 69% | GI50 (MDA-MB-231; read-out: GI50): 6.73 µM | CC50 (MDA-MB-231; [21]): 55.9 µM | GI50 (MDA-MB-231; [22]): 6.76 µM | CC50 (MDA-MB-231; [23]): 56.2 µM | TGI (MDA-MB-231; read-out: Log10TGI (converted)): 22.4 µM | TGI (MDA-MB-231; read-out: TGI): 22.3 µM | Activity (UACC-62 [3]): 73% | Activity (EKVX): 102.28% | Activity (KM12): 95% | Activity (OVCAR-5 [4]): 126% | Activity (UACC-62 [5]): 88% | Activity (UO-31): 42% | Activity (SF-539 [6]): 91% | Activity (SK-MEL-2): 76% | Activity (K562 [7]): 101% | Activity (NCI-H23): 34% | Activity (DU-145): 84% | GI50 (SF-539 [8]; read-out: GI50): 6.82 µM | CC50 (SF-539 [8]; [21]): 44.8 µM | GI50 (SF-539 [8]; [22]): 6.76 µM | CC50 (SF-539 [8]; [23]): 44.7 µM | TGI (SF-539 [8]; read-out: Log10TGI (converted)): 20 µM | TGI (SF-539 [8]; read-out: TGI): 20 µM | Activity (PC-3): 20% | Activity (MOLT-4): -15% | Activity [9]: 67% | GI50 (MDA-MB-468; read-out: GI50): 1430 nM | CC50 (MDA-MB-468; [21]): 66.1 µM | GI50 (MDA-MB-468; [22]): 1450 nM | CC50 (MDA-MB-468; [23]): 66.1 µM | TGI (MDA-MB-468; read-out: Log10TGI (converted)): 14.1 µM | TGI (MDA-MB-468; read-out: TGI): 14.1 µM | Activity (SF-539 [10]): 90% | Activity (K562 [11]): 68% | GI50 (SF-268 [12]; read-out: GI50): 6.95 µM | CC50 (SF-268 [12]; [21]): 62.9 µM | GI50 (SF-268 [12]; [22]): 6.92 µM | CC50 (SF-268 [12]; [23]): 63.1 µM | TGI (SF-268 [12]; read-out: Log10TGI (converted)): 23.4 µM | TGI (SF-268 [12]; read-out: TGI): 23.4 µM | Activity (HOP-92 [13]): 66.62% | Activity (HCT-15): 84% | GI50 (SNB-75 [14]; read-out: GI50): 4.94 µM | LC50 (SNB-75 [14]; read-out: LC50): 56.9 µM | GI50 (SNB-75 [14]; [22]): 4.9 µM | LC50 (SNB-75 [14]; [23]): 57.5 µM | TGI (SNB-75 [14]; read-out: Log10TGI (converted)): 20.4 µM | TGI (SNB-75 [14]; read-out: TGI): 20.5 µM | Activity (MCF7): 83% | Activity (NCI/ADR-RES [15]): 97% | Activity (HT-29): 22% | Activity (SF-295): 92% | Activity (SNB-75 [16]): 80.72% | Activity [17]: 23% | Activity (SK-MEL-28): 53% | GI50 (U-251; read-out: GI50): 3.06 µM | CC50 (U-251; [21]): 37.7 µM | GI50 (U-251; [22]): 3.09 µM | CC50 (U-251; [23]): 38 µM | TGI (U-251; read-out: Log10TGI (converted)): 14.1 µM | TGI (U-251; read-out: TGI): 14.2 µM | Activity (HOP-92 [18]): 88% | Activity (SNB-75 [19]): 81% | GI50 (NCI/ADR-RES [20]; read-out: GI50): 3.67 µM | CC50 (NCI/ADR-RES [20]; [21]): 56.1 µM | GI50 (NCI/ADR-RES [20]; [22]): 3.63 µM | CC50 (NCI/ADR-RES [20]; [23]): 56.2 µM | TGI (NCI/ADR-RES [20]; read-out: Log10TGI (converted)): 17.8 µM | TGI (NCI/ADR-RES [20]; read-out: TGI): 17.9 µM
